A selection: hits, their analogues and other compounds. The true share with any hit is near 4.7%.
RGS4 act – potentiators or activators of RGS4; HEK293 M3R/inducible RGS4, carbachol calcium flux Fluo4; hits give low values; B-score at 10 µM; actives 0.92% (n = 310,000);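 active means B-score of the integrated calcium signal more than 4 SD below the library mean, with starting fluorescence not abnormally high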;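 further: negative B-score means reduced calcium response which marks RGS4 activation or potentiation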
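System: HEK293 FlpIn-TREx cells, stable M3R, doxycycline-inducible RGS4. Timing: overnight RGS4 induction, 30 min dye load 37 °C, 20 min compound RT. Also added: carbachol, ECmax concentration. Measured by: Fluo4 fluorescence kinetic imaging of calcium. Evaluation: integrated calcium ratio converted to B score.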
MrgX1 antagonist – blocks BAM8-22 activation of human MrgX1 receptor. Q96LB2. MRGX1-HEK293 calcium flux, Fluo-4, BAM8-22 antagonism; hits give low values. B-score at 10 µM. actives 1.3% (n = 310,000). AID 588676;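 active means calcium-response B-score plate-corrected more than 3 library SD below zero, starting fluorescence within 5 deviations, no agonist response on first addition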;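 further: peak minus trough fluorescence over baseline after final BAM8-22 challenge near maximal dose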
Target sequence (Q96LB2 whole entry, looked up): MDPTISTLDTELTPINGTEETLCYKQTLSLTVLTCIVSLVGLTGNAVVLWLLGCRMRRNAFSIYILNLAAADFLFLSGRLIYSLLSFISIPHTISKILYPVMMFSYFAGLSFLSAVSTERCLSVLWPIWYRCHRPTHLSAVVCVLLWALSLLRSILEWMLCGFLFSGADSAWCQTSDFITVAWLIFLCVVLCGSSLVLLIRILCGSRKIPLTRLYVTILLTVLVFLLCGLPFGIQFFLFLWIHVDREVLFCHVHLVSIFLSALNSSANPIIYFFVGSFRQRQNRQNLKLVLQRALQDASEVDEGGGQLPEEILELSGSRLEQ
RGS4 inh – inhibitors of human RGS4. B-score at 10 µM. HEK293 M3R/RGS4 inducible, Fluo-4 calcium flux; hits give high values; triggered by carbachol at its EC20. actives 0.45% (n = 310,000);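 active means B-score, a plate-corrected calcium signal, over three deviations above library mean, with baseline fluorescence within five deviations of library mean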;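 further: RGS4 expression induced by doxycycline in cells with stable M3 receptor; B-score is computed from the integrated fluorescence ratio over baseline after carbachol; higher B-score means a larger calcium signal and so more RGS4 inhibition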
Target sequence (P49798 whole entry, looked up): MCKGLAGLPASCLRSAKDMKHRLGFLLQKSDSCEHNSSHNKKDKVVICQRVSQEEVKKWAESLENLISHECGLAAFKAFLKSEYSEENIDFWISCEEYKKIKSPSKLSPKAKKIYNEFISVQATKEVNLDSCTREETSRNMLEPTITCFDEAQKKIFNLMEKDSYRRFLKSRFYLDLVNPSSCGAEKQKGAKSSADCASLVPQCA
MrgX1 agonist – activates human MrgX1 receptor signaling; MrgX1-HEK293 cells, Fluo-4 calcium fluorescence, agonist mode; hits give high values; Q96LB2; B-score at 10 µM; actives 0.44% (n = 310,000);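 active means calcium response B-score plate-corrected fluorescence ratio at least 3 library SD, with starting fluorescence B-score inside 5 SD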
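Assay system: MrgX1-expressing HEK293 cells / Amount: fifteen thousand cells per well / Doses: test compound in the initial addition of three / Timing: cells plated overnight, dye loaded 0.5 h 37 °C, 0.5 h room temperature / Technique: kinetic calcium dye fluorescence, Fluo-4 NW / Control set: positive and negative controls per plate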
MrgX1 PAM – human MrgX1 positive allosteric modulation, primary screen. B-score at 10 µM. MrgX1-HEK293, Fluo-4 calcium flux, FDSS; hits give high values. AID 588675. actives 0.63% (n = 310,000);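 active means plate-corrected calcium response at least 3 library SD above typical, normal starting fluorescence, not activating the receptor alone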;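 further: compound read alongside a low EC10 to EC30 dose of BAM8-22 agonist; peak minus trough fluorescence over baseline measured at the second addition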
Cl transport mod – modulates chloride dependent transport by human KCC2 | B-score of Tl+ flux slope (higher = more flux/activation; lower = inhibition) at 10 µM | KCC2 cells, thallium flux FluoZin-2 fluorescence | AID 1456 | actives 2.2% (n = 190,000) | Q9H2X9;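 active means thallium flux slope and its plate-corrected score both differing from the plate sample mean at a set confidence after two filtering rounds, in either direction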;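 further: slope of fluorescence scaled to starting intensity during 10 to 20 s after thallium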
An asterisk follows results filed as active; i = inactive; · = not tested or not shown.

SMILES	RGS4 act	MrgX1 antagonist	RGS4 inh	MrgX1 agonist	MrgX1 PAM	Cl transport mod
O=C(CSc1nc2ccccc2nc1N1CCCCC1)N1CCN(c2ccccc2)CC1	i	i	i	i	i	·
Cc1ccc(NC(=O)c2cccnc2)cc1S(=O)(=O)N(C)C	i	i	i	i	i	-0.0038
COc1ccc(CCNC(=O)c2ccc(Cl)cc2Cl)cc1	i	i	i	i	i	-0.037
CCOC(=O)COc1ccccc1/C=N\NC(=O)c1cc2c(ccc3ccccc32)o1	-8.8*	i	i	i	i	·
CC1=CC(=Nc2c(C)n(C)n(-c3ccccc3)c2=O)C=CC1=O	i	i	11*	i	i	-0.27
CCn1c2ccccc2c2cc(NC(=O)COC(=O)c3cccc(S(=O)(=O)NC)c3)ccc21	i	i	i	i	i	-0.87
O=C(COC(=O)c1ccc(O)cc1)Nc1ccc(OC(F)F)cc1	i	i	i	i	i	0.059
CCOc1cc(/C=C2/C(=O)ON=C2C)ccc1OCc1ccccc1	i	i	i	i	i	i
COc1cccc(NC(=O)C2CCOC2=O)c1 (centres undefined)	i	i	i	i	i	·
COc1cc(/C=N/Nc2nc(Nc3ccccc3)nc(-n3nc(C)cc3C)n2)cc(OC)c1OC	i	i	i	i	i	-0.21
CC1=C(C)CS(=O)N(S(=O)(=O)c2ccc(Cl)cc2)C1 (centres undefined)	i	i	i	52*	i	·
Fc1ccc(Cn2c(SCc3ccc(F)c(F)c3)nnc2C(F)(F)F)cc1	-8.5*	i	i	i	i	·
COC(CN(C)C(=O)c1ccc2c(c1)NC(=O)c1ccccc1S2)OC	i	i	i	i	i	·
Cc1cc(=O)[nH]c(SCC(=O)Nc2ccccc2[N+](=O)[O-])n1	i	i	i	i	i	0.081
COc1ccc(CNC(=O)C(c2cccs2)N(Cc2ccco2)C(=O)Cc2cccs2)cc1 (centres undefined)	-7.4*	i	i	i	i	-0.085
CCC(=O)Nc1nc(C)c(-c2csc(Nc3cccc(O)c3)n2)s1	-7.3*	-5.4*	i	i	i	·
CCOc1ccc(/C=C2/SC(=O)NC2=S)cc1	i	i	i	32*	i	69*
CC(NS(=O)(=O)c1ccc(Cl)cc1)C(=O)N1CCOCC1 (centres undefined)	i	i	i	i	i	·
Cc1ccc(S(=O)(=O)N2CCCC2C(=O)NCc2ccncc2)cc1 (centres undefined)	i	i	i	i	i	·
CC(C)C(CCNC(=O)CN1C(=O)c2ccccc2C1=O)c1ccco1 (centres undefined)	i	i	i	i	i	1.6
COc1ccccc1N(CC(=O)NCCSCc1ccccc1)S(C)(=O)=O	i	i	i	i	i	·
O=C(Nc1ccccc1-c1ccccc1)NC1CC2CCCC(C1)N2CCc1ccccc1 (centres undefined)	-7.1*	i	i	i	i	-1
COc1cc(/C=C2/C(=N)N3OC(C)=CC3=NC2=O)ccc1OCCOc1ccc(C)cc1	i	-4.9*	i	i	i	·
COc1ccc(-c2cc(C(=O)N(C)Cc3cccc(OC)c3OC)c3ccccc3n2)cc1OC	i	i	i	i	i	·
Cc1ccc(C(OCC(O)CNCc2ccc(F)cc2)c2ccccc2)cc1 (centres undefined)	i	i	i	i	i	·
SMILES	RGS4 act	MrgX1 antagonist	RGS4 inh	MrgX1 agonist	MrgX1 PAM	Cl transport mod
CCCCn1nc(NS(=O)(=O)c2cccc3nonc23)c2cc3cccc(C)c3nc21	i	i	i	i	7.1*	·
Cc1ccc(S(=O)(=O)NCC(=O)N(CC2CCCO2)C(C(=O)NCC2CCCO2)C(C)C)cc1 (centres undefined)	i	i	i	i	i	·
CC1CCN(C(=O)C(NS(=O)(=O)c2cccc3nsnc23)C(C)C)CC1 (centres undefined)	i	i	i	i	i	·
CN(Cc1ccccc1)S(=O)(=O)c1ccc(Cl)c(C(=O)NCc2cccnc2)c1	i	i	i	i	i	·
Cc1ccc(Nc2nc3ccccc3nc2-n2nc(C)cc2C)cc1	i	i	i	i	i	-0.036
Cc1c(CCC(=O)O)c(=O)oc2c(C)c3occ(-c4ccc(Cl)cc4)c3cc12	i	i	i	i	6.6*	·
COc1cccc(CNc2ccc(F)c([N+](=O)[O-])c2)c1O	i	i	i	i	18*	0.15
CCC(=NC(C)c1ccccc1)c1c(O)n(C)c(=O)n(C)c1=O (centres undefined)	i	-7.4*	i	i	i	0.33
O=C1OCCN1C(=O)[C@H]1[C@H](c2ccc(F)cc2)C(c2ccc(F)cc2)=NN1c1ccccc1	i	i	i	i	i	i
CCOc1ccc(N2CC(C(=O)Nc3ccccc3N3CCCC3)CC2=O)cc1 (centres undefined)	i	i	i	i	i	·
CC1(C)C=Cc2cc(-c3coc4cc(O)cc(O)c4c3=O)cc(O)c2O1	i	-5.3*	i	i	i	·
Clc1ccc2c(NCc3ccccc3)ccnc2c1	i	i	i	32*	i	·
O=C(NCc1cccnc1)c1ccc(CS(=O)(=O)c2ccc(Cl)cc2)o1	i	i	i	i	i	-5.3*
COc1cccc2sc(N(CCN(C)C)C(=O)c3ccc4c(c3)CCCC4)nc12	i	i	i	i	6.7*	·
CS(=O)(=O)N(CC(=O)Nc1cccc(Br)c1)Cc1ccccc1	i	i	i	i	i	·
COc1ccc(-c2nnn(CC(=O)NCc3ccccc3)n2)cc1OC	i	i	i	i	i	0.013
CCOC(=O)C1=C(C)NC(=O)NC1c1ccc(-c2ccc(Cl)cc2)o1 (centres undefined)	i	i	i	i	i	1
CCOC(=O)N1CCN(C(=O)c2ccc3c(=O)n(-c4ccccc4F)c(=S)[nH]c3c2)CC1	i	i	i	i	i	0.53
Oc1ccc2ccccc2c1CN1CCN(C/C=C/c2ccccc2)CC1	-7.8*	i	i	i	i	·
Cc1ccc(S(=O)(=O)N2[C@@H](c3ccc(Cl)cc3)C(C(=O)O)=CC[C@H]2c2cccc(C)c2)cc1	·	i	·	i	i	·
Cc1ccc(Cl)cc1NC(=O)c1cc(NC(=O)C2CCCCC2C(=O)O)ccc1N1CCOCC1 (centres undefined)	i	i	i	i	i	·

High-throughput results from PubChem.
